14 compounds from ChEMBL document CHEMBL5356968, “Miconazole-like Scaffold is a Promising Lead for Naegleria fowleri-Specific CYP51 Inhibitors” (J Med Chem, 2023) can be followed below.

One data set relates to Naegleria fowleri. In words: Antiprotozoal activity against Naegleria fowleri. Type of data set: functional, organism-based.
Conditions: not given
In short, it runs like this: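 N. fowleri European KUL trophozoites, axenic in Nelson's medium + 10% FBS at 37 °C, harvested in log phase. Single-point screen at 10 μM in duplicate (2,500 amoebae/well). Dose–response in triplicate, serial dilution 50 to 0.39 μM (10,000 amoebae/well). 48 h at 37 °C; viability by CellTiter-Glo luminescence.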
As to `CCC(C)n1ncn(-c2ccc(N3CCN(c4ccc(OCC5COC(Cn6cncn6)(c6ccc(Cl)cc6Cl)O5)cc4)CC3)cc2)c1=O` (stereo not given) [ITRACONAZOLE], the EC50 was at most 10 µM.

In turn, `CC[C@@H]([C@H](C)O)n1ncn(-c2ccc(N3CCN(c4ccc(OC[C@@H]5CO[C@@](Cn6cncn6)(c6ccc(F)cc6F)C5)cc4)CC3)cc2)c1=O` [POSACONAZOLE] showed an EC50 of at most 10 µM.

Test system in the next data set: not listed separately
In words: Drug concentration in C57BL/6 mouse plasma at 40 mg/kg, ip measured after 1 hrs by HPLC-ESI-MS/MS analysis. Type of data set: ADME, organism-based.
Conditions: not given
`FC(F)(F)c1cccc(CO[C@H](Cn2ccnc2)c2ccc(Cl)cc2Cl)c1` displayed a concentration at 1 h of 37 ng/mL.

`Fc1ccc([C@@H](Cn2ccnc2)OCc2cc(Cl)cc(Cl)c2)cc1` came in with a concentration at 1 h of 656 ng/mL.

The subject of a further data set is Naegleria fowleri. In words: Antiprotozoal activity against Naegleria fowleri European KUL assessed as inhibition of parasite growth incubated for 48 hrs by CellTiter-Glo luminescent cell viability assay. Type of data set: functional, organism-based.
Conditions: not given
Turning to `OC(Cn1cncn1)(Cn1cncn1)c1ccc(F)cc1F` [FLUCONAZOLE], the concentration for a half-maximal effect (EC50) came out at 13.9 µM.

Test system in the next data set: not listed separately
Kind of data set: Drug concentration in C57BL/6 mouse brain at 40 mg/kg, ip measured after 1 hrs by HPLC-ESI-MS/MS analysis. The class given is ADME, organism-based. The note with it: read-out: Drug uptake.
For the compound `Fc1ccc([C@@H](Cn2ccnc2)OCc2cc(Cl)cc(Cl)c2)cc1`, the concentration at 1 h was 232 ng/g.

Another data set has as its system Naegleria fowleri. In words: Antiprotozoal activity against Naegleria fowleri European KUL assessed as inhibition of parasite growth at 10 uM incubated for 48 hrs by CellTiter-Glo luminescent cell viability assay relative to control. Type of data set: functional.
Conditions: not given
In short, it runs like this:
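Axenic N. fowleri KUL trophozoites from log-phase culture in Nelson's medium with 10% FBS at 37 °C. Primary screen run in duplicate at 10 μM, 2,500 amoebae/well in 384-well format. Plates incubated 48 h at 37 °C, then viability read by CellTiter-Glo luminescence. BSL-2 handling.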
For `O=C(Nc1ccc(N2CCN(c3ccc(Cl)cc3)CC2)cc1)OC(Cn1ccnc1)c1ccc(F)cc1` (stereo not given), the inhibition at 10 µM is at least 50%.

On to `COc1ccc(C(Cc2ccc(-n3cccc3)cc2)n2ccnc2)cc1` (stereo not given), for which the inhibition at 10 µM is at least 50%.

`CC(C)c1cccc(NC(=O)OC(Cn2ccnc2)c2ccccc2)c1` (stereo not given): the inhibition at 10 µM was at least 50%.

In the case of `O=C(OC(Cn1ccnc1)c1ccc(F)cc1)c1cccc(C(F)(F)F)c1` (racemic), the inhibition at 10 µM was at least 50%.

As for `COc1ccc(C(Cc2ccc(Cl)cc2)n2ccnc2)cc1` (stereo not given), the inhibition at 10 µM is at least 50%.

As for `COc1ccc(CC(c2ccc(OC)cc2)n2ccnc2)cc1` (stereo not given), the inhibition at 10 µM was at least 50%.

For `Clc1ccc(-n2ccc(C(c3ccccc3)n3ccnc3)c2)cc1` (stereo not given), the inhibition at 10 µM was at least 50%.

With `O=C(OC(Cn1ccnc1)c1ccccc1)c1cccc(C(F)(F)F)c1` (stereo not given), the inhibition at 10 µM is at least 50%.

As to `Clc1ccc(C(c2ccn(-c3ccc(Cl)cc3)c2)n2ccnc2)cc1` (stereo not given), the inhibition at 10 µM is at least 50%.
